SUMO1-SIM PPI – SUMO1-SIM interaction modulation | 360,000 tested, 0.33% active | inhibition, % at 20 µM | SUMO1 binding to a labelled peptide, TR-FRET, 1 h; in the data active means inhibition above about 37%
Target sequence (P63165 whole entry, looked up): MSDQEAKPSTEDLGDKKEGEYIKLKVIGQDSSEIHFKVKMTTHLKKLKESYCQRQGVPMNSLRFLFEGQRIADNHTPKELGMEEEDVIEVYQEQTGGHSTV
LMPTP inh – LMPTP (human) inhibition. 360,000 tested, 0.22% active. recombinant LMPTP-A, OMFP fluorogenic substrate, fluorescence intensity. P24666. inhibition, % at 20 µM;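 active means compounds that cut the enzyme signal by at least half of the control window in the single-dose screen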;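 further: plate controls were DMSO wells with enzyme plus substrate for no effect and substrate without enzyme for full effect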
Target sequence (P24666 whole entry, looked up): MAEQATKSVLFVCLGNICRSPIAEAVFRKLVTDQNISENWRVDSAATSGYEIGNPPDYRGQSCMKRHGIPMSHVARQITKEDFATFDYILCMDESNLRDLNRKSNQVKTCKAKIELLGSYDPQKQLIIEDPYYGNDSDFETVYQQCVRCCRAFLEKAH
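Assay system: LMPTP-A, protein tyrosine phosphatase of low molecular weight / Medium: pH 6.0 Bis-Tris buffer with DTT and Triton X-100 / Schedule: 50 min enzyme reaction at room temperature, protected from light / Measured by: endpoint fluorescence intensity from OMFP dephosphorylation / Read-out basis: % inhibition relative to no-enzyme and uninhibited control wells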
Scp-1 inhibitor – blocks human Scp-1 phosphatase activity | Q9GZU7 | Recombinant Scp1, phosphopeptide, malachite green phosphate absorbance | inhibition, % at 20 µM | 340,000 tested, 0.88% active | AID 493091;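 active means inhibition above about 50% at 20 µM, limit read from the data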;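 further: plate controls were DMSO wells with enzyme for no effect and wells lacking enzyme for full effect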
Target sequence (Q9GZU7 76-261 limits assumed): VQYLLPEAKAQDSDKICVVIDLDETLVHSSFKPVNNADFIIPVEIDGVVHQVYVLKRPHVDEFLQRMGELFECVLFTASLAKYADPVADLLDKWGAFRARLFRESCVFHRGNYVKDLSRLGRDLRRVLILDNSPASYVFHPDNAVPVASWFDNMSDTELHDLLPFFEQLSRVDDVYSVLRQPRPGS
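Incubation: 45 min enzyme reaction at room temperature / System: truncated SCP-1 phosphatase (76-261aa) / Reagent: Phospho 17-mer peptide substrate / Buffer or medium: Acidic Tris acetate buffer with magnesium and detergent / Signal: absorbance at 630 nm / Doses: one concentration, 20 µM, with 1.0% DMSO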
GRK2 aptamer HTS – human GRK2 inhibition via aptamer displacement; inhibition of aptamer binding, % at 10 µM; 330,000 tested, 0.59% active; bead flow cytometry, FAM-aptamer displacement from GRK2;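 active means inhibition of aptamer binding above 40%, roughly 3 SD of noise, on plates passing a quality check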;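 further: median bead fluorescence of bound FAM aptamer so fluorescent compounds give negative values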
STEP block – blocks human striatal-enriched tyrosine phosphatase. recombinant STEP, OMFP fluorogenic substrate, fluorescence. P54829. AID 588621. 360,000 tested, 0.25% active. inhibition, % at 20 µM;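 active means inhibition at 20 µM, scaled per plate between control wells, above about 37%, limit read from the data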;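 further: 0% = DMSO with enzyme and substrate and 100% = substrate only without enzyme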
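System: STEP phosphatase, cell-free reaction; Buffer or medium: Bis-Tris pH 6.0 buffer with DTT, detergent; Incubation: 20 min at room temperature, dark; Measured by: fluorescence, 480/540 nm.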
DNMT1 block – inhibitors of human DNMT1; inhibition (reported as % activation of signal), % at 10 µM; DNMT1 molecular beacon, Hinp1I cleavage, fluorescence; 360,000 tested, 0.83% active; in the data active means inhibition above about 50%
Starred values were filed as active, the others as inactive; nt = no result shown. Hits are enriched below; roughly 2.1% of the tested compounds scored in any of these assays.

SMILES	SUMO1-SIM PPI	LMPTP inh	Scp-1 inhibitor	GRK2 aptamer HTS	STEP block	DNMT1 block
O=C(COc1ccccc1Cl)Nc1cc(NC(=O)COc2ccccc2Cl)cc(C(=O)O)c1	20	31	73*	5	30	4
CN(C)S(=O)(=O)c1ccc(C(=O)OCc2nnc(-c3ccccc3)o2)cc1	2	0	-5	1	-1	0
Cc1ccc(S(=O)(=O)N2CC(CO)=CCC2c2ccccc2)cc1 (stereo not given)	0	-1	nt	nt	nt	nt
CC(Nc1nc(-c2ccccc2)nc2ccccc12)c1ccccc1 (stereo not given)	3	52*	0	11	-3	-15
COc1ccc(-n2c(SCC(=O)Nc3cccc(S(N)(=O)=O)c3)nc3ccccc3c2=O)cc1OC	37*	0	-5	3	-1	-3
CCn1cc(C(=O)O)c(=O)c2cnc(N3CCN(C(=S)NC(=O)c4ccccc4)CC3)nc21	12	56*	-8	3	2	-5
COc1cccc(OC)c1-c1nn2c(-c3cc(-c4ccccc4)n[nH]3)nnc2s1	-2	56*	90*	24	4	17
CCCCn1c(N)c(-c2nc3ccccc3s2)c2c([N+](=O)[O-])nn(C)c(=O)c21	-4	1	3	1	3	-14
COc1ccccc1-c1cc(C(=O)Nc2cccnc2Cl)no1	47*	1	-4	0	-1	-4
CC1=C(/C=C/C(C)=N\NC(=O)c2ccncc2)C(C)(C)CCC1	7	-1	1	0	-2	1
COc1ccc(CCNC(=O)CSc2nc3[nH]ncc3c(=O)n2-c2ccccc2Br)cc1OC	2	0	-6	0	-3	-1
COc1ccc(C(=O)Nc2ccccc2C(=O)NC(Cc2ccc(O)cc2)C(=O)NNC(=O)c2ccc(C)cc2)cc1 (stereo not given)	78*	11	-7	0	4	-8
Cc1cccc(N2CCN(C(=O)c3ccccc3OCc3c(C)noc3C)CC2)c1C	7	0	-3	2	0	-1
CCOC(=O)CN1CC(C)(C)N(CC(=O)OCC)CC1(C)C	-1	-1	2	nt	-5	-1
Cc1ccccc1-c1ccc(=O)n(CC(=O)Nc2ccc(S(=O)(=O)N(C)C)cc2)n1	2	1	-8	0	-1	-2
C#CCOCCOCCOCCNc1nc(N2CCN(C(=O)CCCCCCCCCCNC(=O)[C@H]([C@@H](C)CC)n3cc(CCCCCN)nn3)CC2)nc(N2CCN(C(=O)CCCCCCCCCCNC(=O)[C@H]([C@@H](C)CC)n3cc(CCCCN=C(N)N)nn3)CC2)n1	79*	3	nt	0	5	-130
O=C(O)CC(C(=O)O)c1ccc(OCCCCOc2ccc(C(CC(=O)O)C(=O)O)cc2)cc1 (stereo not given)	29	0	44	1	6	21
Cc1cc(/C=C\c2ccc3cc(N(C)C)ccc3[n+]2C)c(C)n1-c1ccccc1	0	78*	43	71*	15	54*
O=C(COc1ccccc1Cl)Nc1ccc(N2CCCC2)cc1	-1	1	1	54*	2	-2
CN(CC(=O)Nc1ccc(F)cc1)C(=O)c1ccc(-c2ccc(F)cc2)o1	-8	0	nt	nt	2	-6
CNC(=O)c1ccsc1NC(=O)CCS(=O)(=O)c1ccc(Cl)cc1	-3	0	-1	1	3	-2
COc1ccc(NC(=S)N2CCC(C(=O)c3ccc(OC)cc3)CC2)cc1	4	1	0	1	6	0
CC1(C(=O)NCc2ccc3c(c2)OCO3)CCN1C(=O)C1(c2ccc(Cl)cc2)CC1 (stereo not given)	5	-1	nt	nt	-4	0
COc1ccc(C(=O)C[N+]2(C)CCOCC2)cc1	3	0	101*	0	-2	-10
Cc1cccc(C)c1NC(=O)C(c1ccccc1)N(C)CCc1ccccc1 (stereo not given)	-2	0	nt	nt	2	6
SMILES	SUMO1-SIM PPI	LMPTP inh	Scp-1 inhibitor	GRK2 aptamer HTS	STEP block	DNMT1 block
CCOC(=O)CSc1nnc(CSc2nc3sc4c(c3c(=O)[nH]2)CCC4)n1-c1ccccc1	8	0	-2	0	3	3
O=C(N/N=C/c1ccccc1O)c1ccc2c(c1)OCO2	-7	-2	-15	0	2	0
Cc1[nH]c(=O)c(C#N)cc1-c1csc(-c2ccccc2)n1	6	60*	9	0	-2	15
Nc1ncc2c(n1)CC(c1ccco1)CC2=O (stereo not given)	7	60*	0	0	-1	2
Cc1cccc(N2CC(C(=O)Nc3ccc(S(=O)(=O)N4CCOCC4)cc3)CC2=O)c1C (stereo not given)	4	0	-2	2	1	-3
COc1ccc(NS(=O)(=O)c2ccc3c(c2)[C@H]2C=CC[C@H]2[C@@H](c2ccc(C(=O)O)cc2)N3)cc1	53*	4	14	4	3	87*
N#CCCN(/N=C/c1cccnc1)C1=NS(=O)(=O)c2ccccc21	9	-1	3	0	-1	-3
FC(F)(F)c1cnc(Oc2ccccc2-c2nnco2)c(Cl)c1	-1	-1	-13	58*	-2	-1
Cc1cccc(S(=O)(=O)Nc2nc3ccccc3nc2OC(C)C)c1	8	0	-15	58*	-1	0
COC/C=C/C1=CC2=CC(=O)C(C)(OC(=O)C3CCCC3)C(=O)C2=CO1 (stereo not given)	22	3	4	4	2	13
NS(=O)(=O)c1ccc(CCNC(=O)c2cc3ccccc3s2)cc1	9	1	58*	0	6	2
Cc1ccc(F)c(S(=O)(=O)NC(=O)C2(C)CCN2C(=O)c2cccc3ccccc23)c1 (stereo not given)	6	-2	nt	nt	-2	2
O=C(NCCN1CCN(c2cccc(Cl)c2)CC1)c1ccc(CSc2nc3ccncc3[nH]2)cc1	5	83*	-1	0	1	-11
CCCCCCCCCCCCCCCC(O)C[N+](C)(C)CCO (stereo not given)	-176	-3	82*	nt	4	1
CCn1cc(C(=O)O)c(=O)c2cc(F)c(N3CCN(C(=S)NC(=O)c4cc(OC)cc(OC)c4)CC3)cc21	12	63*	7	1	5	3
O=S(=O)(Nc1ccccc1F)c1cccc(NC(=S)NCCN2CCOCC2)c1	3	5	-7	0	92*	-4
Cc1cc(C)c(C)c(OCCn2ccnc2)c1	0	0	-4	1	-3	6
Oc1cc2c(cc1O)C1c3ccc(O)c(O)c3OCC1(O)C2 (stereo not given)	10	3	61*	0	4	10
COc1ccc(Cn2c(C)nc3c(c2=O)c2nc4ccccc4nc2n3Cc2ccco2)cc1	69*	43	95*	nt	37	96*
COC(=O)Cc1ccccc1NS(=O)(=O)c1ccc(C)cc1	-1	-2	nt	nt	nt	nt

Screens from PubChem BioAssay.
